Results pooled from the literature.
gag-pol protease: Gag-Pol polyprotein, protease (gag-pol, Human immunodeficiency virus type 1 group M subtype B, UniProt P04585)
CES1: Liver carboxylesterase 1 (CES1, Homo sapiens, UniProt P23141)
F2: Prothrombin (F2, Homo sapiens, UniProt P00734)
KCNH2: Voltage-gated inwardly rectifying potassium channel KCNH2 (KCNH2, Homo sapiens, UniProt Q12809)

SMILES | target | assay | setting | endpoint | result
COc1ccc(S(=O)(=O)N(CC(C)C)C[C@@H](O)[C@H](Cc2ccccc2)NC(=O)O[C@@H]2CCC[C@@]23CCO[C@@H](c2ccccc2OC)C3)cc1 | gag-pol protease | enzyme activity, inhibitor |  | Ki | 0.0167 µM
NCCc1c[nH]c2ccc(O)cc12 | tlpQ (Pseudomonas aeruginosa, UniProt Q9I0I4) | binding, ITC |  | Kd | > 1000 µM
COc1c2c(cc3c1-c1c(cc4c(c1OC)OCO4)C[C@H](C)[C@H](C)C3)OCO2 | CES1 | enzyme activity, inhibitor |  | IC50 | 1.4 µM
CCOC(=O)c1ccc(OC(=O)CCCCCN=C(N)N)cc1 | F2 | enzyme activity, inhibitor |  | IC50 | 0.588 µM
COc1ccc(S(=O)(=O)N(CC(C)C)C[C@@H](O)[C@H](Cc2ccccc2)NC(=O)O[C@@H]2CCC[C@@]23CCO[C@@H](c2cc(OC)cc(OC)c2)C3)cc1 | gag-pol protease | enzyme activity, inhibitor |  | Ki | 0.0355 µM
Cn1c(=O)n(CCCCN2CCC3(CC2)OCc2ccccc23)c2ccccc21 | Sodium-dependent dopamine transporter (Slc6a3, Rattus norvegicus, UniProt P23977) | ligand displacement, radioligand | cell membranes | Ki | 0.311 µM
O=c1c2cc(Cl)ccc2[nH]c(=S)n1Cc1cccnc1 | KCNH2 | ion current, inhibitor, patch clamp | pH 7.4 | IC50 | > 10 µM
CCOC(=O)N[C@@H](CCCNC(=N)N)C(=O)N[C@@H](CCC(N)=O)C(=O)N[C@@H](Cc1ccccc1)C(=O)N[C@@H](CCCNC(=N)N)C(=O)c1nc2ccccc2s1 | F2 | cell-free assay |  | Ki | > 10 µM
O=c1c2cc(Cl)ccc2[nH]c(=S)n1Cc1ccc(-c2nnn[nH]2)nc1 | KCNH2 | ion current, inhibitor, patch clamp | pH 7.4 | IC50 | > 10 µM
CN1CCC(CNc2ccc3ncc(-c4cccc(OC(F)(F)F)c4)n3n2)CC1 | 3',5'-cyclic-AMP phosphodiesterase 4D (PDE4D, Homo sapiens, UniProt Q08499) | enzyme activity, inhibitor |  | IC50 | 5.04 µM
CC(C)=CCC[C@](C)(O)[C@H]1CC[C@]2(C)[C@@H]1[C@H](O)C[C@@H]1[C@@]3(C)CC[C@H](O)C(C)(C)[C@@H]3[C@@H](O[C@@H]3O[C@H](CO)[C@@H](O)[C@H](O)[C@H]3O)C[C@]12C | Aldo-keto reductase family 1 member B10 (AKR1B10, Homo sapiens, UniProt O60218) | binding, BLI |  | Kd | 3.19 µM
COCCC(=O)N[C@@H](CCC(N)=O)C(=O)N[C@@H](Cc1ccccc1)C(=O)N[C@@H](CCCNC(=N)N)C(=O)c1nc2ccccc2s1 | F2 | cell-free assay |  | Ki | > 10 µM
C=CCc1ccc(O)c(-c2cc(CC=C)ccc2O)c1 | CES1 | enzyme activity, inhibitor |  | IC50 | 0.39 µM
COc1ccc(S(=O)(=O)N(CC(C)C)C[C@@H](O)[C@H](Cc2ccccc2)NC(=O)O[C@H]2CCC[C@@]23CCO[C@@H](c2cccc(OC)c2)C3)cc1 | gag-pol protease | enzyme activity, inhibitor |  | Ki | 1.08 µM
